Experimental data of several laboratories.
Compare with care: the assays were run in different laboratories.

For `COc1cccc2c1C(=O)c1c(O)c3c(c(O)c1C2=O)C[C@@](O)(C(=O)CO)C[C@@H]3O[C@H]1C[C@H](N)[C@H](O)[C@H](C)O1`, the IC50 was 100 nM (BJ; cell growth or viability).
`Cc1ncsc1-c1ccc(CNC(=O)[C@@H]2C[C@@H](O)CN2C(=O)[C@@H](NC(=O)CCCCCCCCCCNC(=O)O[C@H]2C[C@@H](C)C=C3C=C[C@H](C)[C@H](CC[C@@H]4C[C@@H](O)CC(=O)O4)[C@H]32)C(C)(C)C)cc1` gave a compound remaining of 41.2% (metabolic stability; mouse, liver microsomes; 1 µM, 5 min, pH 7.4).
The CC50 of `Nc1ncnc2c1ncn2[C@@H]1C=C[C@@]2(CO)C[C@@H]12` is reported as greater than 100 µg/mL (MT4; cell growth or viability, MTT; 5 days).
With `N=C(N)c1ccc(OCCCCCCCOc2ccc(C(=N)N)cc2)cc1` the haemolysis was 9.2% (haemolysis; sheep; 200 µg/mL, 20 h).
With `COc1cc(/C=C/C(=O)OCCCc2ccc(O[C@H](COC(=O)/C=C/c3ccc(O)c(OC)c3)[C@@H](OC)c3ccc(O)c(OC)c3)c(OC)c2)ccc1O` the CC50 was greater than 10 µM (MT4; cell growth or viability; 72 h).
For `CON=C(N)c1ccc(-c2ccc(-c3ccc(C(N)=NOC)cc3)o2)cc1`, the Km was 900 nM (Cytochrome P450 2J2 (CYP2J2, Homo sapiens, UniProt P51589); enzyme activity, substrate).
`Cc1ccnc2c1NC(=O)c1cccnc1N2C1CC1` gave a CC50 of 0.82 µg/mL (MT4; cell growth or viability, MTT; 5 days).
With `N=C(N)c1ccccc1OCc1cccc(COc2ccccc2C(=N)N)c1` the haemolysis was 0% (haemolysis; sheep; 200 µg/mL, 1 h).
With `Cc1ccc2c(c1)nc(/C=C/c1cccc3cccnc13)n2-c1ccccc1` the compound remaining was 17.8% (metabolic stability; rat, liver microsomes; 1.5 µM, 45 min).
`C[C@H](Cn1cnc2c(N)ncnc21)OCP(=O)(O)O` has a CC50 of 6.73 µg/mL (MT4; cell growth or viability, MTT; 5 days).
`C=C(CCO)Cn1cnc2c(=O)[nH]c(N)nc21` has a CC50 of greater than 100 µM (MT4; cell growth or viability, MTT; 7 days).
`N=C(N)c1ccc(OCc2ccc(COc3ccc(C(=N)N)cc3)cc2)cc1` has a haemolysis of 0.4% (haemolysis; sheep; 200 µg/mL, 20 h).
For `O=c1ccn([C@@H]2C=C[C@@]3(CO)C[C@@H]23)c(=O)[nH]1`, the CC50 was greater than 100 µg/mL (MT4; cell growth or viability, MTT; 5 days).
The haemolysis of `N=C(N)c1ccc(OCCSCCOc2ccc(C(=N)N)cc2)cc1` is reported as 0% (haemolysis; sheep; 200 µg/mL, 20 h).
`CC(=O)Nc1nnc(N2CCN([C@@H](C)c3ccc4c(c3)OCO4)CC2)s1` gave a fraction unbound of 0.125 (dog, plasma; 1 µM).
